Tests used:
Details in all cases: Oryctolagus cuniculus
[1] = target: 5-hydroxytryptamine receptor 1D (Homo sapiens) (UniProt P28221); experiment: The compound was tested for intrinsic activity against 5-HT1D receptor
Procedure, shortened: (§1)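 Rabbit saphenous vein rings (male New Zealand White; 4–5 mm) mounted on tungsten wires in Krebs–Henseleit buffer, pH 7.4, 37 °C, gassed with 95% O2/5% CO2, at 2 g passive force. Pretreated for 30 min with pargyline (500 μM) and phenoxybenzamine (0.3 μM), then washed. Cumulative 5-HT curve, then after 60 min a test agonist curve. Potency is p[A50]; α is test maximum/5-HT maximum; n ≥ 3.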

[2] = target: 5-hydroxytryptamine receptor 1D (Homo sapiens) (UniProt P28221); experiment: The compound was tested for binding affinity against 5-HT1D receptor; procedure, shortened: as §1
[3] = target: 5-hydroxytryptamine receptor 2A (Homo sapiens) (UniProt P28223)
5-hydroxytryptamine receptor 2A (Homo sapiens), sequence (P28223 whole entry): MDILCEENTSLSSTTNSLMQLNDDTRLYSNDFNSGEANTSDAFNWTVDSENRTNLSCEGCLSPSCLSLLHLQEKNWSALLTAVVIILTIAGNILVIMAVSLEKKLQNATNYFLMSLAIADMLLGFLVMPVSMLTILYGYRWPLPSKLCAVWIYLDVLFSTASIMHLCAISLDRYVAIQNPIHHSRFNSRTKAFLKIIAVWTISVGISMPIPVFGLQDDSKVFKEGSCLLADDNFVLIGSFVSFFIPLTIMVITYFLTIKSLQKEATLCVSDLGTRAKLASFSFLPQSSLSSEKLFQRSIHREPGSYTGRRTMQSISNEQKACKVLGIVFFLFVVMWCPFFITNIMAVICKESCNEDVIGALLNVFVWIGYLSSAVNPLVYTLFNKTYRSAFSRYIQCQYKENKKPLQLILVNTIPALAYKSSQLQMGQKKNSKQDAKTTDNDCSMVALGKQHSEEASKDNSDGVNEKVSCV

5-hydroxytryptamine receptor 1D (Homo sapiens), sequence (P28221 whole entry): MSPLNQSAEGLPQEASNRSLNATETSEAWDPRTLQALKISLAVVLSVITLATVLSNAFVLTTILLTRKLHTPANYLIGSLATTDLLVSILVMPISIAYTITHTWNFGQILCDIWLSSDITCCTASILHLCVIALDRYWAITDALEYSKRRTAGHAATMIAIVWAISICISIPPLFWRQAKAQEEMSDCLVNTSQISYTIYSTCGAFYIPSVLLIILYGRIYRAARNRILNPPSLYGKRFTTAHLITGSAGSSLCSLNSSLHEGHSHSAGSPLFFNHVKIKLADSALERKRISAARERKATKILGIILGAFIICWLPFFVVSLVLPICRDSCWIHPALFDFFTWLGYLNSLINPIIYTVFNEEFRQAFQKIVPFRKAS

| Structure (SMILES) | Intrinsic activity [1] | p[A50] [2] | p[A50] [3] |
| --- | --- | --- | --- |
| CN(C)CCc1c[nH]c2ccc(CC3NC(=O)N(Cc4cccc(NC(=O)c5ccccc5)c4)C3=O)cc12 (stereo not drawn) | 0.55 | 6.3 | 5 |
| Cn1c(Cc2ccc3[nH]cc(CCN)c3c2)cn(Cc2ccccc2)c1=O | 0.95 | 7.1 | 6.3 |
| CCCNC(=O)c1cccc(CN2C(=O)NC(Cc3ccc4[nH]cc(CCN)c4c3)C2=O)c1 (stereo not drawn) | 0.99 | 6.8 | 4.5 |
| COc1ccc2[nH]cc(C3=CCNCC3)c2c1 | 0.89 | 7.1 | – |
| CN1C(=O)N(Cc2ccccc2)C(=O)C1Cc1ccc2[nH]cc(CCN)c2c1 (stereo not drawn) | 1 | 6 | < 4.5 |
| CN(C)CCc1c[nH]c2ccc(CCN3C(=O)NC(Cc4ccc([N+](=O)[O-])cc4)C3=O)cc12 (stereo not drawn) | 0.6 | 6.8 | < 4.5 |
| CN(C)CCc1c[nH]c2ccc(O)cc12 | 0.92 | 7.3 | 6.8 |
| NCCc1c[nH]c2ccc(CC3NC(=O)N(Cc4cccc(C(=O)Nc5ccccc5)c4)C3=O)cc12 (stereo not drawn) | 0.53 | 6.6 | 3.9 |
| O=C1NCN(c2ccccc2)C12CCN(CC1COc3ccccc3O1)CC2 (stereo not drawn) | – | 5.1 | 6.2 |
| CN(C)CCc1c[nH]c2ccc(CC3NC(=O)N(Cc4ccc(Oc5ccccc5)cc4)C3=O)cc12 (stereo not drawn) | 0.79 | 7.4 | 4.7 |
| O=C(c1ccc(F)cc1)C1CCN(CCn2c(=O)[nH]c3ccccc3c2=O)CC1 | – | 6 | 9.1 |
| CC(=O)Nc1cccc(CC2NC(=O)N(CCc3ccc4[nH]cc(CCN(C)C)c4c3)C2=O)c1 (stereo not drawn) | 0.6 | 7.2 | < 4.5 |
| NCCc1c[nH]c2ccc(C(N)=O)cc12 | 0.84 | 8.1 | 5.9 |
| CCC(CO)NC(=O)[C@H]1C=C2c3cccc4c3c(cn4C)CC2N(C)C1 (stereo partly drawn) | 0.64 | 6.7 | – |
| CN1C(=O)NC(Cc2ccc3[nH]cc(CCN)c3c2)C1=O (stereo not drawn) | – | 4.8 | 4 |
| CN(C)CCc1c[nH]c2ccc(CC3NC(=O)N(Cc4ccccc4)C3=O)cc12 (stereo not drawn) | – | 5.6 | < 4.5 |
| CN1C(=O)N(Cc2ccccc2)CC1Cc1ccc2[nH]cc(CCN)c2c1 (stereo not drawn) | – | 7.5 | 5 |
| CNCCc1c[nH]c2ccc(CCN3C(=O)CNC3=O)cc12 | 0.7 | 6.7 | < 4.5 |
| NCCc1c[nH]c2ccc(CC3NC(=O)N(Cc4cccc(NC(=O)c5ccccc5)c4)C3=O)cc12 (stereo not drawn) | 0.85 | 7.3 | 4.6 |
| CS(=O)(=O)Nc1ccc(C[C@H]2NC(=O)N(CCc3ccc4[nH]cc(CCN)c4c3)C2=O)cc1 | 0.7 | 7.1 | 5.3 |
| O=C1CC2(CCCC2)CC(=O)N1CCCCN1CCN(c2ncccn2)CC1 | – | 4.5 | – |
| NCCc1c[nH]c2ccc(CC3NC(=O)N(Cc4cccc(Oc5ccccc5)c4)C3=O)cc12 (stereo not drawn) | 0.79 | 7.4 | 4.7 |
| O=C(CCCN1CCC2(CC1)C(=O)NCN2c1ccccc1)c1ccc(F)cc1 | – | 5.8 | 9.7 |
| NCCc1c[nH]c2ccc(CC3NC(=O)N(Cc4ccc(C(=O)Nc5ccccc5)cc4)C3=O)cc12 (stereo not drawn) | 0.7 | 5.9 | 4.5 |

| Structure (SMILES) | Intrinsic activity [1] | p[A50] [2] | p[A50] [3] |
| --- | --- | --- | --- |
| CN(C)CCc1c[nH]c2ccc(CCN3C(=O)CNC3=O)cc12 | 0.5 | 6.1 | < 4.5 |
| O=C1CC2(CCCC2)CS(=O)(=O)N1CCCCN1CCN(c2ncccn2)CC1 | – | 4.9 | 5.1 |
| CNS(=O)(=O)Cc1ccc2[nH]cc(CCN(C)C)c2c1 | 0.83 | 6.6 | – |
| NCCc1c[nH]c2ccc(CC3NC(=O)N(Cc4ccccc4)C3=O)cc12 (stereo not drawn) | 0.72 | 6.1 | 4 |
| CC(=O)Nc1cccc(CC2NC(=O)N(CCc3ccc4[nH]cc(CCN)c4c3)C2=O)c1 (stereo not drawn) | 0.7 | 7 | < 4.5 |
| CN(C)CCc1c[nH]c2ccc(CCN3C(=O)N[C@@H](Cc4ccc(NS(C)(=O)=O)cc4)C3=O)cc12 | 0.6 | 7.4 | < 4.5 |
| CN(C)CCc1c[nH]c2ccc(CCC3NC(=O)N(Cc4ccccc4)C3=O)cc12 (stereo not drawn) | 0.2 | 6.3 | 5.9 |
| NCCc1c[nH]c2ccc(CC3NC(=O)N(CCCc4ccccc4)C3=O)cc12 (stereo not drawn) | 0.93 | 6.6 | < 4.5 |
| CS(=O)(=O)Nc1cccc(CC2NC(=O)N(CCc3ccc4[nH]cc(CCN)c4c3)C2=O)c1 (stereo not drawn) | 0.8 | 7.2 | < 4.5 |
| COC(=O)c1ccc(CC2NC(=O)N(CCc3ccc4[nH]cc(CCN)c4c3)C2=O)cc1 (stereo not drawn) | 0.7 | 7.3 | < 4.5 |
| CS(=O)(=O)Nc1ccc(CC2NC(=O)N(CCc3ccc4[nH]cc(CCN)c4c3)C2=O)cc1 (stereo not drawn) | 0.8 | 7.4 | 5.2 |
| CNCCc1c[nH]c2ccc(CCN3C(=O)NC(Cc4cccc(NC(C)=O)c4)C3=O)cc12 (stereo not drawn) | 0.6 | 6.9 | < 4.5 |
| Cc1ccc2[nH]cc(CCN)c2c1 | 1 | 6.1 | 6.2 |
| CN(C)CCc1c[nH]c2ccc(C[C@H]3CNC(=O)N3C)cc12 | 1 | 7 | < 4.5 |
| NCCc1c[nH]c2ccccc12 | 0.86 | 6.9 | 6.1 |
| CNC(=O)c1cccc(CN2C(=O)NC(Cc3ccc4[nH]cc(CCN)c4c3)C2=O)c1 (stereo not drawn) | 0.71 | 5.8 | 4.3 |
| CN(C)CCc1c[nH]c2ccc(CCN3C(=O)NC(Cc4ccc(NS(C)(=O)=O)cc4)C3=O)cc12 (stereo not drawn) | 0.6 | 7.4 | < 4.5 |
| CN(C)CCc1c[nH]c2ccc(CC3NC(=O)N(CCc4ccccc4)C3=O)cc12 (stereo not drawn) | 0.39 | 6 | – |
| C[C@@H](CO)NC(=O)[C@@H]1C=C2c3cccc4[nH]cc(c34)C[C@H]2N(C)C1 | 0.9 | 9 | – |
| CN1C(=O)NC[C@@H]1Cc1ccc2[nH]cc(CCN)c2c1 | 0.88 | 6.9 | 5 |
| NCCc1c[nH]c2ccc(CC3NC(=O)N(CCc4ccccc4)C3=O)cc12 (stereo not drawn) | 0.67 | 6.7 | 4.5 |
| NCCc1c[nH]c2ccc(CCC3NC(=O)N(Cc4ccccc4)C3=O)cc12 (stereo not drawn) | 0.9 | 6.7 | < 4.5 |
| CC(=O)Nc1ccc(CN2C(=O)NC(Cc3ccc4[nH]cc(CCN)c4c3)C2=O)cc1 (stereo not drawn) | 0.81 | 5.8 | – |
| NCCc1c[nH]c2ccc(CC3NC(=O)N(Cc4ccc(-c5ccccc5)cc4)C3=O)cc12 (stereo not drawn) | 0.6 | 6.7 | – |

Source: ChEMBL document CHEMBL1128543, “Computer-aided design and synthesis of 5-substituted tryptamines and their pharmacology at the 5-HT1D receptor: discovery of compounds with potential anti-migraine properties” (J Med Chem, 1995)
